Source: ChEMBL document CHEMBL4622881, “Design, synthesis and biological evaluation of novel pyrrolo[2,3-d]pyrimidine as tumor-targeting agents with selectivity for tumor uptake by high affinity folate receptors over the reduced folate carrier” (Bioorg Med Chem, 2020)

Legend:
[1] = Inhibition of GARFTase in Chinese Hamster MTXRII-OuaR2-4/RFC/FRalpha/PCFT-null R2 cells assessed as reduction in cell growth after 96 hrs by Cell-Titer Blue assay; type: cell-based; settings: Cricetulus griseus, R2, 96 h
[2] = Inhibition of GARFTase in Chinese Hamster PC43-10 cells expressing human RFC assessed as reduction in cell growth after 96 hrs by Cell-Titer Blue assay; settings: Cricetulus griseus, PC43-10, 96 h
How it was run: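 PC43-10 (RFC) or R2/PCFT4 (PCFT) CHO, grown in α-MEM + 10% bovine calf serum + G418 (1 mg/mL). ~2000 cells/well exposed to 0–1000 nM drug in folate-free RPMI 1640 with 10% dialyzed FBS and 25 nM leucovorin for 96 h. Viability by Cell-Titer Blue fluorescence; IC50 as 50% growth inhibition relative to drug-free cells; mean of 5–16 experiments.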

[3] = Inhibition of GARFTase in Chinese Hamster RT16 cells expressing human FRalpha assessed as reduction in cell growth after 96 hrs by Cell-Titer Blue assay; type: cell-based; settings: Cricetulus griseus, RT16, 96 h
[4] = Inhibition of GARFTase in Chinese Hamster D4 cells expressing human FRbeta assessed as reduction in cell growth after 96 hrs by Cell-Titer Blue assay; type: cell-based; settings: Cricetulus griseus
[5] = Inhibition of GARFTase in Chinese Hamster MTXRII-OuaR2-4 R2 cells expressing human PCFT assessed as reduction in cell growth after 96 hrs by Cell-Titer Blue assay; type: cell-based; settings: Cricetulus griseus, R2, 96 h
[6] = species: Cricetulus griseus; test: Potency index, ratio of (2S)-2-[[4-[4-(2-amino-4-oxo-3,7-dihydropyrrolo[2,3-d]pyrimidin-6-yl)butyl]benzoyl]amino]pentanedioic acid IC50 to compound IC50 for GARFTase in Chinese Hamster D4 cells expressing human FRbeta assessed as reduction in cell growth after 96 hrs by Cell-Titer Blue assay; type: cell-based
How it was run: (§1)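 CHO sublines from transporter-null R2 cells, expressing human FRβ (D4) or FRα (RT16), were kept in α-MEM with 10% calf serum and G418 (1 mg/mL). They were then moved to folate-free RPMI 1640 with 10% dialyzed FBS for 3 days. ~2000 cells/well were exposed to 0–1000 nM drug with 2 nM leucovorin for 96 h, ± 200 nM folic acid, and read by Cell-Titer Blue fluorescence. IC50 is 50% growth loss versus untreated cells; index is reference IC50 over compound IC50.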

[7] = target: T1, Trifunctional purine biosynthetic protein adenosine-3 (Homo sapiens) (UniProt P22102); test: Potency index, ratio of (2S)-2-[[4-[4-(2-amino-4-oxo-3,7-dihydropyrrolo[2,3-d]pyrimidin-6-yl)butyl]benzoyl]amino]pentanedioic acid IC50 to compound IC50 for GARFTase in human KB cells assessed as reduction in cell growth after 96 hrs by Cell-Titer Blue assay; type: cell-based
T1 sequence (whole entry): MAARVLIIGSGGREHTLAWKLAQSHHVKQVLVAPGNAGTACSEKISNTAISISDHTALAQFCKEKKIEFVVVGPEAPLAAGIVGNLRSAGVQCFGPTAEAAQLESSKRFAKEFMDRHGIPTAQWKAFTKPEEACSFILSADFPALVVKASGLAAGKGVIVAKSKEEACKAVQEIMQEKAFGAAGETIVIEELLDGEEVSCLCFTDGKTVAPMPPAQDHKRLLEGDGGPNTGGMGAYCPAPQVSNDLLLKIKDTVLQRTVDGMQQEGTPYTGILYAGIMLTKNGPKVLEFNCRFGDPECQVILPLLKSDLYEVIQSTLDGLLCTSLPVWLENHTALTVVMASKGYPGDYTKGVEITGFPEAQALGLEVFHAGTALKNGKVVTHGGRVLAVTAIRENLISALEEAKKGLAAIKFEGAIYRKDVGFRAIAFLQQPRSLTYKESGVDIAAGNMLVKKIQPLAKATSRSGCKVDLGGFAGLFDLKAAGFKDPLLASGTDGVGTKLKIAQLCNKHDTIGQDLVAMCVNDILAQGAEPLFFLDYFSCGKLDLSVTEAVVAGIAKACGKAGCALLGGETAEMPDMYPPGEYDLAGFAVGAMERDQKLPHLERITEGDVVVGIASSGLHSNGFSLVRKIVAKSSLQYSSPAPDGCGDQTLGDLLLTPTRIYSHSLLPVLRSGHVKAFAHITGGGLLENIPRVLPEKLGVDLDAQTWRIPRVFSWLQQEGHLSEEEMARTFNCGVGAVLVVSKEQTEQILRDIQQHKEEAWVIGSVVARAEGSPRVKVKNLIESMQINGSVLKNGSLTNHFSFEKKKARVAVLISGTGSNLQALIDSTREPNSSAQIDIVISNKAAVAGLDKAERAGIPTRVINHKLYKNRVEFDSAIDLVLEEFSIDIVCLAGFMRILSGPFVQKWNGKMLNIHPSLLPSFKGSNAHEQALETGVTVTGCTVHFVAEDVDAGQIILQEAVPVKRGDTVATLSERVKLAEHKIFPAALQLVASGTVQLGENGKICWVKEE
How it was run: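 KB human carcinoma cells, which express RFC, FRα and PCFT, were maintained in folate-free RPMI with 10% FBS. ~2000 cells/well were exposed to 0–1000 nM drug in folate-free RPMI 1640 with 10% dialyzed FBS and 2 nM leucovorin for 96 h, ± 200 nM folic acid. Viability was read by Cell-Titer Blue fluorescence. IC50 is 50% growth loss versus untreated cells; index is reference IC50 over compound IC50.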

[8] = species: Cricetulus griseus; test: Potency index, ratio of (2S)-2-[[4-[4-(2-amino-4-oxo-3,7-dihydropyrrolo[2,3-d]pyrimidin-6-yl)butyl]benzoyl]amino]pentanedioic acid IC50 to compound IC50 for GARFTase in Chinese Hamster RT16 cells expressing human FRalpha assessed as reduction in cell growth after 96 hrs by Cell-Titer Blue assay; type: cell-based; how it was run: as §1

Row | SMILES | IC50 [1] | IC50 [2] | IC50 [3] | IC50 [4] | IC50 [5] | Ratio IC50 [6] | Ratio IC50 [7] | Ratio IC50 [8]
1 | Nc1nc2[nH]c(CCCN(C=O)c3ccc(C(=O)N[C@@H](CCC(=O)O)C(=O)O)cc3)cc2c(=O)[nH]1 | > 1000 nM | > 1000 nM | 35.6 nM | 0.61 nM | 893 nM | 16 | – | –
2 | Nc1nc2[nH]c(CCCSc3ccc(C(=O)N[C@@H](CCC(=O)O)C(=O)O)cc3)cc2c(=O)[nH]1 | > 1000 nM | > 1000 nM | 2.56 nM | 0.6 nM | 593 nM | 16 | 6 | 2
3 | Nc1nc2[nH]c(CCNc3ccc(C(=O)N[C@@H](CCC(=O)O)C(=O)O)cc3)cc2c(=O)[nH]1 | > 1000 nM | 510 nM | 3.04 nM | 0.62 nM | 87.4 nM | – | – | –
4 | Nc1nc2[nH]c(CCCNc3ccc(C(=O)N[C@@H](CCC(=O)O)C(=O)O)cc3)cc2c(=O)[nH]1 | 697 nM | 670 nM | 1.76 nM | 1.51 nM | 235 nM | 6 | 2 | 3
5 | Nc1nc2[nH]c(CCCN(C(=O)C(F)(F)F)c3ccc(C(=O)N[C@@H](CCC(=O)O)C(=O)O)cc3)cc2c(=O)[nH]1 | > 1000 nM | > 1000 nM | 5.78 nM | 3.87 nM | 487 nM | 3 | – | –
6 | Nc1nc2[nH]c(CCCOc3ccc(C(=O)N[C@@H](CCC(=O)O)C(=O)O)cc3)cc2c(=O)[nH]1 | > 1000 nM | > 1000 nM | 4.6 nM | 5.6 nM | > 1000 nM | 2 | – | –
7 | Nc1nc2[nH]c(CCCCc3ccc(C(=O)N[C@@H](CCC(=O)O)C(=O)O)cc3)cc2c(=O)[nH]1 | > 1000 nM | > 1000 nM | – | – | – | – | – | –
8 | CC(=O)N(CCCc1cc2c(=O)[nH]c(N)nc2[nH]1)c1ccc(C(=O)N[C@@H](CCC(=O)O)C(=O)O)cc1 | > 1000 nM | > 1000 nM | 57.2 nM | 12.8 nM | > 1000 nM | – | – | –
9 | Nc1nc2[nH]c(CCCc3ccc(C(=O)N[C@@H](CCC(=O)O)C(=O)O)cc3)cc2c(=O)[nH]1 | > 1000 nM | 649 nM | – | – | – | – | – | –
